Data: ChEMBL document CHEMBL3097989, “Antimicrobial activity of de novo designed cationic peptides against multi-resistant clinical isolates” (Eur J Med Chem, 2014)
Where a SMILES comes first, the peptide text is derived from it.

Legend:
Type in all cases: functional
[1] = system: Staphylococcus haemolyticus; assay: Antibacterial activity against Staphylococcus haemolyticus M3014 by microdilution test
Outline: (§1)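 MIC by standard broth microdilution following CLSI recommendations, in Mueller Hinton broth supplemented with Ca²⁺ (20-25 mg/L) and Mg²⁺ (10-12.5 mg/L); ATCC reference strains included in the panel.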

[2] = system: Acinetobacter sp.; assay: Antibacterial activity against Acinetobacter sp. M7489 clinical isolate expressing blaOXA-51 and blaTEM gene by microdilution test
Outline: (§2)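 MIC by standard broth microdilution following CLSI recommendations, in Mueller Hinton broth supplemented with Ca²⁺ (20-25mg/L) and Mg²⁺ (10-12.5mg/L); peptides tested against a panel of multi-resistant clinical isolates plus ATCC reference strains.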

[3] = system: Klebsiella pneumoniae; assay: Antibacterial activity against Klebsiella pneumoniae M11245 clinical isolate expressing blaKPC-2 and blaPER-2 gene by microdilution test; outline: as §2
[4] = system: Pseudomonas aeruginosa; assay: Antibacterial activity against Pseudomonas aeruginosa M7728 clinical isolate expressing blaIMP gene by microdilution test; outline: as §1
[5] = system: Acinetobacter sp.; assay: Antibacterial activity against Acinetobacter sp. M5277 clinical isolate expressing blaPER gene by microdilution test; outline: as §2
[6] = system: Enterococcus faecium; assay: Antibacterial activity against Enterococcus faecium M6261 by microdilution test; outline: as §2
[7] = system: Acinetobacter sp.; assay: Antibacterial activity against Acinetobacter sp. M7978 clinical isolate expressing blaIMP-1 gene by microdilution test; outline: as §2
[8] = system: Enterococcus faecalis; assay: Antibacterial activity against Enterococcus faecalis M4992 clinical isolate expressing vanA gene by microdilution test; outline: as §2
[9] = system: Acinetobacter sp.; assay: Antibacterial activity against Acinetobacter sp. PFAV1 clinical isolate expressing blaOXA-51, blaOXA-58 and blaPER gene by microdilution test; outline: as §2
[10] = system: Enterococcus faecium; assay: Antibacterial activity against Enterococcus faecium PZAP95 by microdilution test; outline: as §2
[11] = system: Acinetobacter sp.; assay: Antibacterial activity against Acinetobacter sp. M9665 clinical isolate expressing blaOXA-51 gene by microdilution test; outline: as §2
[12] = system: Klebsiella pneumoniae; assay: Antibacterial activity against Klebsiella pneumoniae M9170 clinical isolate expressing blaOXA-GIII gene by microdilution test; outline: as §2
[13] = system: Escherichia coli; assay: Antibacterial activity against Escherichia coli M9209 clinical isolate expressing blaKPC-2 gene by microdilution test; outline: as §2
[14] = system: Enterococcus faecalis; assay: Antibacterial activity against Enterococcus faecalis M6983 clinical isolate expressing vanA gene by microdilution test; outline: as §2
[15] = system: Staphylococcus epidermidis; assay: Antibacterial activity against Staphylococcus epidermidis M2931 by microdilution test; outline: as §1
[16] = system: Staphylococcus warneri; assay: Antibacterial activity against Staphylococcus warneri M6823 clinical isolate expressing mecA gene by microdilution test; outline: as §1
[17] = system: Escherichia coli; assay: Antibacterial activity against Escherichia coli M5306 clinical isolate expressing blaPER-2, blaCTX-M-2 and blaTEM-1 gene by microdilution test; outline: as §2
[18] = system: Staphylococcus aureus; assay: Antibacterial activity against Staphylococcus aureus M2832 clinical isolate expressing mecA gene by microdilution test; outline: as §1
[19] = system: Staphylococcus aureus; assay: Antibacterial activity against Staphylococcus aureus M4046 clinical isolate expressing mecA gene by microdilution test; outline: as §1
[20] = system: Staphylococcus haemolyticus; assay: Antibacterial activity against Staphylococcus haemolyticus M2976 clinical isolate expressing mecA gene by microdilution test; outline: as §1
[21] = system: Klebsiella pneumoniae; assay: Antibacterial activity against Klebsiella pneumoniae M1803 clinical isolate expressing blaPER-2, blaCTX-M-2, blaTEM-1, blaSHV and blaOXA-9 gene by microdilution test; outline: as §2
[22] = system: Escherichia coli; assay: Antibacterial activity against Escherichia coli PNEU23 clinical isolate expressing blaOXA-GIII and blaTEM-1 gene by microdilution test; outline: as §2
[23] = system: Pseudomonas aeruginosa; assay: Antibacterial activity against Pseudomonas aeruginosa ATCC 27853 by microdilution test; outline: as §2
[24] = system: Klebsiella pneumoniae; assay: Antibacterial activity against Klebsiella pneumoniae M9491 clinical isolate expressing blaMOX gene by microdilution test; outline: as §2
[25] = system: Staphylococcus aureus; assay: Antibacterial activity against Staphylococcus aureus P204 clinical isolate expressing ermA gene by microdilution test; outline: as §1
[26] = system: Enterococcus gallinarum; assay: Antibacterial activity against Enterococcus gallinarum M2723 clinical isolate expressing vanC1 and vanA gene by microdilution test; outline: as §2
[27] = system: Enterococcus gallinarum; assay: Antibacterial activity against Enterococcus gallinarum M2685 clinical isolate expressing vanC1 and vanA gene by microdilution test; outline: as §2
[28] = system: Pseudomonas aeruginosa; assay: Antibacterial activity against Pseudomonas aeruginosa M5109 clinical isolate expressing blaVIM and blaGES-1 gene by microdilution test; outline: as §1
[29] = system: Staphylococcus saprophyticus; assay: Antibacterial activity against Staphylococcus saprophyticus M4070 clinical isolate expressing mecA gene by microdilution test; outline: as §1
[30] = system: Enterococcus faecium; assay: Antibacterial activity against Enterococcus faecium M2481 clinical isolate expressing vanB gene by microdilution test; outline: as §2
[31] = system: Klebsiella pneumoniae; assay: Antibacterial activity against Klebsiella pneumoniae M9375 clinical isolate expressing blaCTX-M-2, blaTEM-1 and blaSHV-1 gene by microdilution test; outline: as §2
[32] = system: Enterococcus faecalis; assay: Antibacterial activity against Enterococcus faecalis M6534 clinical isolate expressing vanB gene by microdilution test; outline: as §2
[33] = system: Staphylococcus hominis; assay: Antibacterial activity against Staphylococcus hominis M2973 clinical isolate expressing mecA gene by microdilution test; outline: as §1
[34] = system: Acinetobacter sp.; assay: Antibacterial activity against Acinetobacter sp. M5282 clinical isolate expressing blaOXA-51 gene by microdilution test; outline: as §2
[35] = system: Escherichia coli; assay: Antibacterial activity against Escherichia coli M7859 clinical isolate expressing blaCIT gene by microdilution test; outline: as §2
[36] = system: Pseudomonas aeruginosa; assay: Antibacterial activity against Pseudomonas aeruginosa M11005 clinical isolate expressing blaKPC-2 gene by microdilution test; outline: as §2
[37] = system: Enterococcus faecium; assay: Antibacterial activity against Enterococcus faecium M2304 clinical isolate expressing vanA gene by microdilution test; outline: as §2
[38] = system: Staphylococcus aureus; assay: Antibacterial activity against Staphylococcus aureus M6794 clinical isolate expressing mecA gene by microdilution test; outline: as §1
[39] = system: Klebsiella pneumoniae; assay: Antibacterial activity against Klebsiella pneumoniae M5825 clinical isolate expressing blaGES-3 and blaCTX-M-2 gene by microdilution test; outline: as §2
[40] = system: Klebsiella pneumoniae; assay: Antibacterial activity against Klebsiella pneumoniae M9310 clinical isolate expressing blaCTX-M-2, blaTEM-1 and blaSHV-1 gene by microdilution test; outline: as §2
[41] = system: Pseudomonas aeruginosa; assay: Antibacterial activity against Pseudomonas aeruginosa M7723 clinical isolate expressing blaKPC-2 gene by microdilution test; outline: as §1
[42] = system: Pseudomonas aeruginosa; assay: Antibacterial activity against Pseudomonas aeruginosa M7525 clinical isolate expressing blaSPM gene by microdilution test; outline: as §1
[43] = system: Staphylococcus epidermidis; assay: Antibacterial activity against Staphylococcus epidermidis M2923 by microdilution test; outline: as §1
[44] = system: Enterococcus faecalis; assay: Antibacterial activity against Enterococcus faecalis M4449 clinical isolate expressing vanA gene by microdilution test; outline: as §2
[45] = system: Staphylococcus aureus; assay: Antibacterial activity against Staphylococcus aureus P33 clinical isolate expressing msrA gene by microdilution test; outline: as §1
[46] = system: Pseudomonas aeruginosa; assay: Antibacterial activity against Pseudomonas aeruginosa M13513 clinical isolate expressing blaKPC-2 gene by microdilution test; outline: as §2
[47] = system: Klebsiella pneumoniae; assay: Antibacterial activity against Klebsiella pneumoniae PFAV3 by microdilution test; outline: as §2
[48] = system: Enterococcus faecalis; assay: Antibacterial activity against Enterococcus faecalis M6383 clinical isolate expressing vanA gene by microdilution test; outline: as §2
[49] = system: Staphylococcus cohnii; assay: Antibacterial activity against Staphylococcus cohnii M6767 clinical isolate expressing mecA gene by microdilution test; outline: as §1
[50] = system: Enterococcus faecalis; assay: Antibacterial activity against Enterococcus faecalis ATCC 51299 clinical isolate expressing vanB gene by microdilution test; outline: as §2
[51] = system: Staphylococcus aureus; assay: Antibacterial activity against Staphylococcus aureus M6820 clinical isolate expressing mecA gene by microdilution test; outline: as §1
[52] = system: Enterococcus faecalis; assay: Antibacterial activity against Enterococcus faecalis M4899 clinical isolate expressing vanB gene by microdilution test; outline: as §2

SMILES: CC[C@H](C)[C@H](N)C(=O)N[C@@H](CC(C)C)C(=O)N[C@@H](CCCNC(=N)N)C(=O)N[C@@H](Cc1c[nH]c2ccccc12)C(=O)N1CCC[C@H]1C(=O)N[C@@H](Cc1c[nH]c2ccccc12)C(=O)N[C@@H](Cc1c[nH]c2ccccc12)C(=O)N1CCC[C@H]1C(=O)N[C@@H](Cc1c[nH]c2ccccc12)C(=O)N[C@@H](CCCNC(=N)N)C(=O)N[C@@H](CCCNC(=N)N)C(=O)N[C@@H](CCCCN)C(N)=O.Cl.Cl.Cl.Cl.Cl [OMIGANAN PENTAHYDROCHLORIDE] (H-ILRWPWWPWRRK-NH2)
- MIC90 [1]: 4 µg/mL
- MIC90 [2]: 8 µg/mL
- MIC90 [3]: 32 µg/mL
- MIC90 [4]: 512 µg/mL
- MIC90 [5]: 32 µg/mL
- MIC90 [6]: 16 µg/mL
- MIC90 [7]: 16 µg/mL
- MIC90 [8]: 128 µg/mL
- MIC90 [9]: 16 µg/mL
- MIC90 [10]: 16 µg/mL
- MIC90 [11]: 4 µg/mL
- MIC90 [12]: 128 µg/mL
- MIC90 [13]: 64 µg/mL
- MIC90 [14]: 128 µg/mL
- MIC90 [15]: 16 µg/mL
- MIC90 [16]: 8 µg/mL
- MIC90 [17]: 64 µg/mL
- MIC90 [18]: 64 µg/mL
- MIC90 [19]: 32 µg/mL
- MIC90 [20]: 4 µg/mL
- MIC90 [21]: 1020 µg/mL
- MIC90 [22]: 32 µg/mL
- MIC90 [23]: 256 µg/mL
- MIC90 [24]: 128 µg/mL
- MIC90 [25]: 64 µg/mL
- MIC90 [26]: 16 µg/mL
- MIC90 [27]: 16 µg/mL
- MIC90 [28]: 256 µg/mL
- MIC90 [29]: 8 µg/mL
- MIC90 [30]: 16 µg/mL
- MIC90 [31]: 32 µg/mL
- MIC90 [32]: 256 µg/mL
- MIC90 [33]: 4 µg/mL
- MIC90 [34]: 8 µg/mL
- MIC90 [35]: 64 µg/mL
- MIC90 [36]: 512 µg/mL
- MIC90 [37]: 4 µg/mL
- MIC90 [38]: 64 µg/mL
- MIC90 [39]: 64 µg/mL
- MIC90 [40]: 64 µg/mL
- MIC90 [41]: 256 µg/mL
- MIC90 [42]: 512 µg/mL
- MIC90 [43]: 8 µg/mL
- MIC90 [44]: 128 µg/mL
- MIC90 [45]: 32 µg/mL
- MIC90 [46]: 256 µg/mL
- MIC90 [47]: 128 µg/mL
- MIC90 [48]: 128 µg/mL
- MIC90 [49]: 4 µg/mL
- MIC90 [50]: 256 µg/mL
- MIC90 [51]: 128 µg/mL
- MIC90 [52]: 256 µg/mL
